We go through three molecules from PMC4721638 (Integrative biology : quantitative biosciences from nano to …, 2015).

[ ]: non-standard residue; d: D form. Ahx = NCCCCCC(=O)O

The target of assay [1] is T1, RHAMM:HA interaction, immobilized recombinant RHAMM (Mus musculus, UniProt Q00547).
T1 sequence (Q00547 with tags, fused parts or gaps): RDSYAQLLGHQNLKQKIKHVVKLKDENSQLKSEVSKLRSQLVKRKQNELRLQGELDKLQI
As to the kind of experiment: Competitive ELISA, fluorescein-labelled peptides vs HA. It is filed as binding. The note with it: summary of the competitive ELISA results. (In general: An ELISA detects its analyte on a solid surface through an enzyme-linked reagent.)

In assay [2] the test system is PC3MLN4 cells. As to the kind of experiment: Cell invasion assay. It is filed as cell-based, human. The following applies: 10 µg/mL, 48 hrs, compared to scrambled peptide control. The gist of the method:
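Gelatin invadopodia assay: PC3MLN4 cells are plated at 50% confluency on Cy3-gelatin-coated chamber slides in growth medium with test peptide or scrambled control peptide (10 µg/mL each). After 48 h, cells are fixed, stained with FITC-phalloidin and DAPI, and imaged by confocal microscopy to assess degradation of the fluorescent matrix.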

Assay [3] relates to PC3MLN4 cells. As to the kind of experiment: Anchorage independent growth. It is filed as cell-based, human.
Assay [4] deals with PC3MLN4 cells. As to the kind of experiment: Cell adhesion on invasion assay substrates. It counts as cell-based, human. The note with it: PC3MLN4 on the invasion assay substrates (not shown).
Assay [5] concerns the target T2, peptide 2b (VEGEGEEEGEEY).
T2 peptide: Ac-C[Ahx]VEGEGEEEGEEY-NH2
As to the kind of experiment: SPR.

For assay [6], the target named is T3, peptide 14b (FTEAESNMNDLV).
T3 peptide: Ac-C[Ahx]FTEAESNMNDLV-NH2
As to the kind of experiment: SPR.

Assay [7] deals with T4, peptide 10b (EEDFGEEAEEEA).
T4 peptide: Ac-C[Ahx]EEDFGEEAEEEA-NH2
As to the kind of experiment: SPR. In general terms: Surface plasmon resonance follows binding to a sensor surface in real time, without labels.

Regarding EAFEDEEEEIDG [12a], the “Overall efficiency at competing with HA for binding to RHAMM” value in assay [1] is “most efficient at competing with HA”.

In the case of FTEAESNMNDLV [14a], the “Inhibition of the ability to degrade collagen” value in assay [2] came to 80%. Moreover, in assay [1], the “Overall efficiency at competing with HA for binding to RHAMM” value is recorded as “most efficient at competing with HA”. In assay [3], the “Effect on anchorage independent proliferation” value is given as “marginal effects”. For the same molecule, in assay [4], the “Inhibition of cell adhesion” value is reported as “no observed inhibition”.

B1: Recombinant protein RHAMM-CT (aa. 706–767) (domain or fragment)
chain: RDSYAQLLGHQNLKQKIKHVVKLKDENSQLKSEVSKLRSQLVKRKQNELRLQGELDKLQI
Take B1: the values for the dissociation constant (Kd) in assay [5], in assay [6] and in assay [7] were 24 nM, 30 nM and 32 nM, respectively.

The term Kd denotes the free concentration of one partner at which half of the binding sites on the other are occupied at equilibrium, for simple one-to-one binding. Low values mean higher affinity, high ones lower affinity.
